pIC50: −log10 of the molar value. Values belong to the compound of their own block, whether it stands above or below them. Calls of active or inactive are those of the source. No cut-off for these calls is given here.
Key:
MDA-MB-231 [1] = experiment: Antiproliferative activity against human MDA-MB-231 cells measured after 48 hrs by MTT assay; assay type: functional, cell-based; settings: MDA-MB-231, 48 h
Summary of the method: (§1)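 Cells kept in 10% FBS medium with penicillin/streptomycin/L-glutamine at 37 °C, 5% CO2 (MDA-MB-231 in DMEM, K562 in RPMI 1640). Viability read by MTT reduction to formazan after 48 h of exposure. IC50 obtained by nonlinear regression against vehicle control, given as mean ±SD of three independent experiments (n = 2 where footnoted).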

K562 [2] = experiment: Antiproliferative activity against human K562 cells measured after 48 hrs by MTT assay; assay type: functional, cell-based; settings: K562, 48 h; summary of the method: as §1
MDA-MB-231 [3] = experiment: Induction of apoptosis in human MDA-MB-231 cells assessed as viable cells at 10 umol/L measured after 2 hrs by annexin-V-FITC/7-AAD staining based flow cytometric analysis (reference value: 97 to 98%); assay type: functional; settings: MDA-MB-231, 2 h, read-out: Activity
MDA-MB-231 [4] = experiment: Induction of apoptosis in human MDA-MB-231 cells assessed as viable cells at 10 umol/L measured after 4 hrs by annexin-V-FITC/7-AAD staining based flow cytometric analysis (reference value: 97 to 98%); assay type: functional; settings: MDA-MB-231, 4 h, read-out: Activity
MDA-MB-231 [5] = experiment: Induction of apoptosis in human MDA-MB-231 cells assessed as viable cells at 10 umol/L measured after 6 hrs by annexin-V-FITC/7-AAD staining based flow cytometric analysis (reference value: 97 to 98%); assay type: functional; settings: MDA-MB-231, 6 h, read-out: Activity
MDA-MB-231 [6] = experiment: Induction of apoptosis in human MDA-MB-231 cells assessed as viable cells at 10 umol/L measured after 8 hrs by annexin-V-FITC/7-AAD staining based flow cytometric analysis (reference value: 97 to 98%); assay type: functional; settings: MDA-MB-231, 8 h, read-out: Activity
MDA-MB-231 [7] = experiment: Induction of apoptosis in human MDA-MB-231 cells assessed as viable cells at 10 umol/L measured after 24 hrs by annexin-V-FITC/7-AAD staining based flow cytometric analysis (reference value: 97 to 98%); assay type: functional; settings: MDA-MB-231, 24 h, read-out: Activity
MDA-MB-231 [8] = experiment: Induction of apoptosis in human MDA-MB-231 cells assessed as early apoptotic cells at 10 umol/L measured after 6 hrs by annexin-V-FITC/7-AAD staining based flow cytometric analysis relative to control; assay type: functional
MDA-MB-231 [9] = experiment: Induction of apoptosis in human MDA-MB-231 cells assessed as early apoptotic cells at 10 umol/L measured after 8 hrs by annexin-V-FITC/7-AAD staining based flow cytometric analysis relative to control; assay type: functional
MDA-MB-231 [10] = experiment: Induction of apoptosis in human MDA-MB-231 cells assessed as early apoptotic cells at 10 umol/L measured after 24 hrs by annexin-V-FITC/7-AAD staining based flow cytometric analysis relative to control; assay type: functional
MDA-MB-231 [11] = experiment: Induction of apoptosis in human MDA-MB-231 cells assessed as late apoptotic cells at 10 umol/L measured after 6 hrs by annexin-V-FITC/7-AAD staining based flow cytometric analysis relative to control; assay type: functional
MDA-MB-231 [12] = experiment: Induction of apoptosis in human MDA-MB-231 cells assessed as late apoptotic cells at 10 umol/L measured after 8 hrs by annexin-V-FITC/7-AAD staining based flow cytometric analysis relative to control; assay type: functional
MDA-MB-231 [13] = experiment: Induction of apoptosis in human MDA-MB-231 cells assessed as late apoptotic cells at 10 umol/L measured after 24 hrs by annexin-V-FITC/7-AAD staining based flow cytometric analysis relative to control; assay type: functional
MDA-MB-231 [14] = experiment: Cell cycle arrest in human MDA-MB-231 cells assessed as accumulation at sub-G0 phase at 1 uM measured after 24 hrs by propidium iodide staining based flow cytometry (reference value: 3%); assay type: functional
MDA-MB-231 [15] = experiment: Cell cycle arrest in human MDA-MB-231 cells assessed as accumulation at G1 phase at 1 uM measured after 24 hrs by propidium iodide staining based flow cytometry (reference value: 62%); assay type: functional
MDA-MB-231 [16] = experiment: Cell cycle arrest in human MDA-MB-231 cells assessed as accumulation at S phase at 1 uM measured after 24 hrs by propidium iodide staining based flow cytometry (reference value: 12%); assay type: functional
MDA-MB-231 [17] = experiment: Cell cycle arrest in human MDA-MB-231 cells assessed as accumulation at G2 phase at 1 uM measured after 24 hrs by propidium iodide staining based flow cytometry (reference value: 23%); assay type: functional
MDA-MB-231 [18] = experiment: Cell cycle arrest in human MDA-MB-231 cells assessed as accumulation at sub-G0 phase at 3 uM measured after 24 hrs by propidium iodide staining based flow cytometry (reference value: 3%); assay type: functional
MDA-MB-231 [19] = experiment: Cell cycle arrest in human MDA-MB-231 cells assessed as accumulation at G1 phase at 3 uM measured after 24 hrs by propidium iodide staining based flow cytometry (reference value: 62%); assay type: functional
MDA-MB-231 [20] = experiment: Cell cycle arrest in human MDA-MB-231 cells assessed as accumulation at S phase at 3 uM measured after 24 hrs by propidium iodide staining based flow cytometry (reference value: 12%); assay type: functional
MDA-MB-231 [21] = experiment: Cell cycle arrest in human MDA-MB-231 cells assessed as accumulation at G2 phase at 3 uM measured after 24 hrs by propidium iodide staining based flow cytometry (reference value: 23%); assay type: functional
MDA-MB-231 [22] = experiment: Cell cycle arrest in human MDA-MB-231 cells assessed as accumulation at sub-G0 phase at 10 uM measured after 24 hrs by propidium iodide staining based flow cytometry (reference value: 3%); assay type: functional
MDA-MB-231 [23] = experiment: Cell cycle arrest in human MDA-MB-231 cells assessed as accumulation at G1 phase at 10 uM measured after 24 hrs by propidium iodide staining based flow cytometry (reference value: 62%); assay type: functional
MDA-MB-231 [24] = experiment: Cell cycle arrest in human MDA-MB-231 cells assessed as accumulation at S phase at 10 uM measured after 24 hrs by propidium iodide staining based flow cytometry (reference value: 12%); assay type: functional
MDA-MB-231 [25] = experiment: Cell cycle arrest in human MDA-MB-231 cells assessed as accumulation at G2 phase at 10 uM measured after 24 hrs by propidium iodide staining based flow cytometry (reference value: 23%); assay type: functional
MDA-MB-231 [26] = experiment: Cell cycle arrest in human MDA-MB-231 cells assessed as accumulation at sub-G0 phase at 30 uM measured after 24 hrs by propidium iodide staining based flow cytometry (reference value: 3%); assay type: functional
MDA-MB-231 [27] = experiment: Cell cycle arrest in human MDA-MB-231 cells assessed as accumulation at G1 phase at 30 uM measured after 24 hrs by propidium iodide staining based flow cytometry (reference value: 62%); assay type: functional
MDA-MB-231 [28] = experiment: Cell cycle arrest in human MDA-MB-231 cells assessed as accumulation at S phase at 30 uM measured after 24 hrs by propidium iodide staining based flow cytometry (reference value: 12%); assay type: functional
MDA-MB-231 [29] = experiment: Cell cycle arrest in human MDA-MB-231 cells assessed as accumulation at G2 phase at 30 uM measured after 24 hrs by propidium iodide staining based flow cytometry (reference value: 23%); assay type: functional
MDA-MB-231 [30] = experiment: Induction of superoxide generation in human MDA-MB-231 cells at 5 umol/L measured after 24 hrs by DHE staining based flow cytometry; assay type: functional, cell-based
Summary of the method: (§2)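 Cells were treated with compound at 5 μmol/L or DMSO for 24 h, with or without dicoumarol preincubation (5 μmol/L, 30 min), then stained with DHE for 30 min. 2-OH-DHE fluorescence was read by flow cytometry and expressed relative to vehicle control. At least three independent measurements.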

MDA-MB-231 [31] = experiment: Induction of superoxide generation in human MDA-MB-231 cells at 5 umol/L measured after 24 hrs in presence of NQO1 inhibitor dicoumarol by DHE staining based flow cytometry; assay type: functional, cell-based; summary of the method: as §2
K562 [32] = experiment: Induction of superoxide generation in human K562 cells at 5 umol/L measured after 24 hrs in presence of NQO1 inhibitor dicoumarol by DHE staining based flow cytometry; assay type: functional, cell-based; summary of the method: as §2

pIC50 (MDA-MB-231 [1]): 5.74
pIC50 (K562 [2]): 5.55
SMILES: O=C1C(=O)c2ccoc2-c2ccccc21
viability at 10 µM (MDA-MB-231 [3]): 96%
viability at 10 µM (MDA-MB-231 [4]): 95%
viability at 10 µM (MDA-MB-231 [5]): 91%
viability at 10 µM (MDA-MB-231 [6]): 87%
viability at 10 µM (MDA-MB-231 [7]): 32%
Activity (MDA-MB-231 [8]): 4%
Activity (MDA-MB-231 [9]): 6%
Activity (MDA-MB-231 [10]): 15%
Activity (MDA-MB-231 [11]): 6%
Activity (MDA-MB-231 [12]): 8%
Activity (MDA-MB-231 [13]): 54%
Activity (MDA-MB-231 [14]): 3%
Activity (MDA-MB-231 [15]): 64%
Activity (MDA-MB-231 [16]): 15%
Activity (MDA-MB-231 [17]): 19%
Activity (MDA-MB-231 [18]): inactive
Activity (MDA-MB-231 [19]): 59%
Activity (MDA-MB-231 [20]): 15%
Activity (MDA-MB-231 [21]): 25%
Activity (MDA-MB-231 [22]): inactive
Activity (MDA-MB-231 [23]): 60%
Activity (MDA-MB-231 [24]): 15%
Activity (MDA-MB-231 [25]): 24%
Activity (MDA-MB-231 [26]): inactive
Activity (MDA-MB-231 [27]): 62%
Activity (MDA-MB-231 [28]): 14%
Activity (MDA-MB-231 [29]): 22%
Activity (MDA-MB-231 [30]): Active
Activity (MDA-MB-231 [31]): Active
Activity (K562 [32]): inactive

pIC50 (MDA-MB-231 [1]): < 5.00
pIC50 (K562 [2]): 5.28
SMILES: O=C1c2ccccc2C(=O)c2occc21

pIC50 (MDA-MB-231 [1]): < 5.00
pIC50 (K562 [2]): < 5.00
SMILES: CC1(C)CCC2=C(O1)C(=O)c1ccccc1C2=O [ALPHA-LAPACHONE]

Source: ChEMBL document CHEMBL4145650, “Napabucasin and Related Heterocycle-Fused Naphthoquinones as STAT3 Inhibitors with Antiproliferative Activity against Cancer Cells” (J Nat Prod, 2018)
